HTRA1 inhibitor – inhibitors of human serine peptidase HTRA1; Q92743; recombinant HTRA1, FP-rhodamine activity-based probe, fluorescence polarization; inhibition, % at 5.96 µM; 0.5% of 340,000 active; in the data active = inhibition above about 36%;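 note: 0% = enzyme with DMSO and 100% = wells lacking enzyme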
Target sequence (Q92743 whole entry, looked up): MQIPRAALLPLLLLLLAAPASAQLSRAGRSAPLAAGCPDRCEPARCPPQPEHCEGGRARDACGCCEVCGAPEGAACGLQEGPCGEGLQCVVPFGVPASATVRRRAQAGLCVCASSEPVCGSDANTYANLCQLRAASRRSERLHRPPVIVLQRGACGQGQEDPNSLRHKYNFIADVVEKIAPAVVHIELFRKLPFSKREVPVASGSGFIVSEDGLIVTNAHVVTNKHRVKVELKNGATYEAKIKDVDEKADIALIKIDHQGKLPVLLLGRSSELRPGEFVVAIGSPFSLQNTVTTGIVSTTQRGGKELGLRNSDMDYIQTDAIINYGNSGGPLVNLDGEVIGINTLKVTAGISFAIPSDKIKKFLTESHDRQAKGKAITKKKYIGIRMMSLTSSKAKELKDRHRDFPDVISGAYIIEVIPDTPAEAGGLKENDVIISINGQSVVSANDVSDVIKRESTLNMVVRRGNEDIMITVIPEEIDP
TCR-CD3 inh – human TCR-CD3 binding inhibition; TAMRA-labeled TCR probe fluorescence, biochemical; inhibition, % at 9.4 µM; 0.37% of 360,000 active; AID 651800; in the data active = inhibition above about 19%;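 note: recombinant mutant TCR 2C K166C tagged with TAMRA read by polarization; 0% = receptor in buffer alone and 100% = receptor with positive control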
SIAE primary – human SIAE inhibition, primary screen; Q9HAT2; SIAE FP-Rh probe binding, fluorescence polarization; inhibition, % at 9.66 µM; 0.69% of 370,000 active;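 active = inhibition above a cutoff: mean of compounds within the control limits plus 3 SD of those, cut at about 17% in these data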;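 note: 0% = plate median of compound wells and 100% = probe without SIAE protein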
ABHD4 inh – inhibitors of mouse ABHD4 | purified mABHD4, FP-Rh probe fluorescence polarization | 0.54% of 370,000 active | Q8VD66 | inhibition, % at 8.92 µM;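 active = inhibition exceeding the mean over every tested compound plus 3 SD, cut at about 30% in these data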;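 note: 0% = plate median of compound wells and 100% = S159A mutant with DMSO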
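Test system: mouse ABHD4 enzyme, wild type. Reagent: FP-Rh fluorescent activity-based probe, added after compound pre-incubation. Timing: pre-incubation 45 min, probe exposure 60 min, at 25 °C. Technique: FP readout, ex 525 nm / em 598 nm. Benchmarks: high control S159A mutant with DMSO, low control median of compound wells.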
rCAG binder – binds r(CAG) RNA repeats | 1.3% of 370,000 active | r(CAG) RNA repeat, TO-PRO-1 dye displacement fluorescence | inhibition, % at 3 µM;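 active = inhibition above the plate cutoff, the mean of all test compounds on that plate plus 3 SD, cut at about 35% in these data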;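 note: 0% = DMSO alone and 100% = 100 µM mitoxantrone as full dye displacement; higher means more dye released from RNA so lower well fluorescence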
HTRA1 inh conf – confirmation of human HTRA1 inhibitors; inhibition, % at 5.96 µM; recombinant HTRA1, FP-rhodamine activity-based probe, fluorescence polarization; 66% of 1,600 active; shares compounds with HTRA1 inhibitor;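 active = mean inhibition over three repeats above a set limit taken from the earlier primary screen, cut at about 37% in these data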;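 note: 0% = HTRA1 with DMSO and 100% = wells lacking HTRA1; inhibitors block probe binding so polarization drops and inhibition rises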
Numbers without * were called inactive. Compounds with a hit are over-represented: about 2.5% of the library has one in this group of screens.

What do the screens show for `CCCCC(=O)NC(c1cccc([N+](=O)[O-])c1)c1ccc2cccnc2c1O` (stereo unspecified)?
HTRA1 inhibitor: 27; TCR-CD3 inh: -2; SIAE primary: 6; ABHD4 inh: -8; rCAG binder: 11

What do the screens show for `c1ccc(COc2cccc(CNCc3cccnc3)c2)cc1`?
HTRA1 inhibitor: -11; TCR-CD3 inh: 4; SIAE primary: 2; ABHD4 inh: 2; rCAG binder: -3

How did CC1(C(=O)NS(=O)(=O)c2ccc(Cl)cc2)CCN1C(=O)Cc1ccccc1Cl (stereo unspecified) do in these assays?
TCR-CD3 inh: 2; SIAE primary: -4; ABHD4 inh: 1; rCAG binder: 14

Results for CSc1ccc(C2c3[nH]c4ccccc4c3CCN2C(=O)c2ccnn2C)cc1 (stereo unspecified) ?
HTRA1 inhibitor: -28; TCR-CD3 inh: -6; SIAE primary: 0; ABHD4 inh: 4; rCAG binder: 1

Results for Cc1ccc(/C=C2/C(=O)N(c3ccccc3)C(=S)N2C)o1 ?
HTRA1 inhibitor: 0; TCR-CD3 inh: 3; SIAE primary: 3; ABHD4 inh: -2; rCAG binder: 2

How did Cc1cccc(N=Nc2ccc(O)c3ncccc23)c1 do in these assays?
HTRA1 inhibitor: 59*; TCR-CD3 inh: 6; SIAE primary: 8; ABHD4 inh: 25; rCAG binder: 8; HTRA1 inh conf: 64*

How did COc1ccc(CC(=O)Nc2cccc(C(=O)Nc3ccccc3C(=O)O)c2)cc1OC do in these assays?
HTRA1 inhibitor: 0; TCR-CD3 inh: -5; SIAE primary: 5; ABHD4 inh: 8; rCAG binder: 26

Results for Clc1cccc(C2Nc3cccc4cccc(c34)N2)c1Cl ?
HTRA1 inhibitor: 58*; TCR-CD3 inh: -1; SIAE primary: 15; ABHD4 inh: 29; rCAG binder: 12; HTRA1 inh conf: 20

What do the screens show for `C=CC#CC[N+]1(CC#Cc2ccccc2)CCOCC1`?
HTRA1 inhibitor: 57*; TCR-CD3 inh: 11; SIAE primary: 8; ABHD4 inh: 6; rCAG binder: 20; HTRA1 inh conf: 65*

What do the screens show for `CCN(C(=O)c1c([N+](=O)[O-])cnn1C)c1ccccc1`?
HTRA1 inhibitor: 37*; TCR-CD3 inh: 3; SIAE primary: 0; ABHD4 inh: -3; rCAG binder: 0; HTRA1 inh conf: 32

Results for O=C(NC(=S)NNC(=O)c1ccccc1O)c1cccs1 ?
HTRA1 inhibitor: 56*; TCR-CD3 inh: 19; SIAE primary: 16; ABHD4 inh: 12; rCAG binder: 12; HTRA1 inh conf: 54*

What do the screens show for `Cc1ccc(/C=N/NC(=O)c2cccc(S(=O)(=O)Nc3ccccc3Cl)c2)o1`?
HTRA1 inhibitor: -6; TCR-CD3 inh: -6; SIAE primary: 5; ABHD4 inh: -10; rCAG binder: 18

What do the screens show for `CC(=O)c1cc(NC(=O)c2ccc(Cl)cc2)c(=O)oc1/C=C/N(C)C`?
HTRA1 inhibitor: -14; TCR-CD3 inh: 7; SIAE primary: -8; ABHD4 inh: 0; rCAG binder: 9

What do the screens show for `O=C(CCc1ccccc1)NC(c1cccs1)c1cc(Cl)c2cccnc2c1O` (stereo unspecified)?
HTRA1 inhibitor: 49*; TCR-CD3 inh: -5; SIAE primary: 0; ABHD4 inh: -3; rCAG binder: 9; HTRA1 inh conf: 54*

Results for CCN(CC)c1ccc(C=Nc2ccc(N(C)C)cc2)c(O)c1 ?
HTRA1 inhibitor: 38*; TCR-CD3 inh: 2; SIAE primary: 3; ABHD4 inh: 26; rCAG binder: 12; HTRA1 inh conf: -15

Results for Cc1ccccc1C1C(C#N)=C2N=C(N)c3c(sc4c3CCCCC4)N2C2=C1C(=O)CCC2 (stereo unspecified) ?
HTRA1 inhibitor: 50*; HTRA1 inh conf: 27

How did CC1(C)CCN2CCC(C)(C)c3c(O)ccc1c32 do in these assays?
HTRA1 inhibitor: 66*; TCR-CD3 inh: 11; SIAE primary: -17; ABHD4 inh: 21; rCAG binder: -15; HTRA1 inh conf: 27

What do the screens show for `CCC(=O)NC(c1ccco1)c1cc(Cl)c2cccnc2c1O` (stereo unspecified)?
HTRA1 inhibitor: 56*; TCR-CD3 inh: -1; SIAE primary: 10; ABHD4 inh: 18; rCAG binder: 3; HTRA1 inh conf: 64*

How did CCn1c(O)c(/C=C/C=C/C=Nc2ccccc2)sc1=S do in these assays?
HTRA1 inhibitor: 11; TCR-CD3 inh: -8; SIAE primary: 0; ABHD4 inh: 0; rCAG binder: 19

Results for CCCCC(=O)Nc1ccc(N2CCCC2)cc1 ?
HTRA1 inhibitor: 44*; TCR-CD3 inh: 0; SIAE primary: 2; ABHD4 inh: 5; rCAG binder: 3; HTRA1 inh conf: 38*

Results for CCc1ccccc1NC(=O)CSc1nnc(Cn2cnc3ccccc32)o1 ?
HTRA1 inhibitor: 8; TCR-CD3 inh: -6; SIAE primary: -6; ABHD4 inh: -1; rCAG binder: -5

Results for Cc1[nH]c2c(C)cccc2c1CCNC(=O)c1ccc2c(c1[N+](=O)[O-])C(=O)c1ccccc1C2=O ?
HTRA1 inhibitor: 42*; TCR-CD3 inh: 5; SIAE primary: 5; ABHD4 inh: 7; rCAG binder: 33; HTRA1 inh conf: 44*

How did CN1CCN(c2cc(-c3cc(O)c4ncccc4c3)ccn2)CC1 do in these assays?
HTRA1 inhibitor: 47*; TCR-CD3 inh: -6; SIAE primary: 4; ABHD4 inh: 19; rCAG binder: 3; HTRA1 inh conf: 62*

Results for CCNc1cc(O)ccc1C ?
HTRA1 inhibitor: 71*; HTRA1 inh conf: 41*

What do the screens show for `Cc1ccccc1-c1ccc(Nc2ccc(N3CCOCC3)cc2)nn1`?
HTRA1 inhibitor: 45*; HTRA1 inh conf: 54*

Results for N#Cc1c(-c2ccccc2)nc(SCC(=O)NC2CCCCC2)[nH]c1=O ?
HTRA1 inhibitor: -6; TCR-CD3 inh: -2; SIAE primary: -5; ABHD4 inh: -7; rCAG binder: 31

Results for CN1CCc2cccc3c2[C@@H]1Cc1ccc(O)c(O)c1-3 ?
HTRA1 inhibitor: 49*; HTRA1 inh conf: 53*

What do the screens show for `N=C(N)c1ccc(N=Nc2c(O)ccc3c2[nH]c2ccccc23)cc1`?
HTRA1 inhibitor: 85*; TCR-CD3 inh: -2; SIAE primary: 9; ABHD4 inh: 47*; rCAG binder: 26; HTRA1 inh conf: 61*

Results for Cc1csc(SCC(=O)Nc2nc3ccccc3s2)n1 ?
HTRA1 inhibitor: -14; TCR-CD3 inh: 4; SIAE primary: -10; ABHD4 inh: -1; rCAG binder: -1

How did CCOC(=O)c1c2c(n(-c3ccc(OC)cc3)c1C)C(=O)C(=O)c1ccccc1-2 do in these assays?
HTRA1 inhibitor: 47*; HTRA1 inh conf: 45*

What do the screens show for `CC1CCCCN1C(=O)Cc1ccc(F)cc1` (stereo unspecified)?
HTRA1 inhibitor: 3; TCR-CD3 inh: -4; SIAE primary: 3; ABHD4 inh: 1; rCAG binder: -2

Bioassay records (PubChem BioAssay)
